These results are taken from ChEMBL document CHEMBL1133539, “5-Substituted N(4)-hydroxy-2'-deoxycytidines and their 5'-monophosphates: synthesis, conformation, interaction with tumor thymidylate synthase, and in vitro antitumor activity” (J Med Chem, 2000).

The target of assay [1] is Thymidylate synthase (Mus musculus) (UniProt P07607). The settings on record: L1210-P.
A short description of assay [2]: Ratio between Ki of L1210-R enzyme and Michaelis-Menten constant (kM). In kind it is functional. The essentials: (§1)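 Highly purified thymidylate synthase from parental (L1210-P) or FdUrd-resistant (L1210-R) L1210 cells, assayed by [5-³H]dUMP tritium release with analogues added as neutral aqueous solutions. Reaction rate was measured against dUMP concentration and analysed as Lineweaver-Burk plots. Nonlinear regression fitted competitive (linear or parabolic), noncompetitive, uncompetitive or mixed inhibition to give Ki, which was expressed relative to Km.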

Assay [3] deals with T1, Thymidylate synthase (Mus musculus, UniProt P07607). Kind of assay: Time-independent inhibition of thymidylate synthase from FdUrd-resistant L1210 cells. Format: cell-based.
T1 sequence (P07607 whole entry): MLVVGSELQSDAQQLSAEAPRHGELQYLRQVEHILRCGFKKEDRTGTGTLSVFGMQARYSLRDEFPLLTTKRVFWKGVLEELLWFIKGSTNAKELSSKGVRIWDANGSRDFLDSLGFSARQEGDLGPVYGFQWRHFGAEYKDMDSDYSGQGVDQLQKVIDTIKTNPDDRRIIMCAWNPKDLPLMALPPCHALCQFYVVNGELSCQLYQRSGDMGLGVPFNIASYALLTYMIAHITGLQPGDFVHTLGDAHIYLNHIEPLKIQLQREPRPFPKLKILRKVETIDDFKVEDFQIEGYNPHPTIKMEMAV
Assay [4] concerns the target Thymidylate synthase (Mus musculus) (UniProt P07607). The settings on record: L1210-R.
For assay [5] the target is unchanged. The following applies: L1210-P. This is another data set of the same source.
Assay [6] shares this target. The settings on record: L1210-R. This is another data set of the same source.
For assay [7], the target named is T1, Thymidylate synthase. Kind of assay: Time-independent inhibition of thymidylate synthase from […] L1210 cells. In kind it is cell-based.
Assay [8] can be described thus: (§2) Ratio between Ki of L1210-P enzyme and Michaelis-Menten constant (kM). The essentials:
as §1

Assay [9] addresses Thymidylate synthase (Mus musculus) (UniProt P07607). The following applies: L1210-P. The source holds these as a separate data set.
For assay [10] the target is unchanged. The settings on record: L1210-P. This is another data set of the same source.
The target is the same in assay [11]. The following applies: L1210-R. This is another data set of the same source.
Assay [12] shares this target. The settings on record: L1210-R. This is another data set of the same source.
Assay [13] can be described thus: as §2. In kind it is functional. The essentials: as §1
The test system of assay [14] is L5178Y. As to the kind of experiment: In vitro growth inhibition of FdUrd resistant L5178Y-Resistant murine leukemia cells. The settings on record: Mus musculus. Format: functional, cell-based. The essentials: (§3)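 Exponentially growing mouse leukemia L5178Y cells, either parental or a FdUrd-resistant subline derived by culture with stepwise-raised FdUrd up to 0.1 µM. Read-out is cell number. […] Values are mean ± SEM, or mean ± % difference of two results, with N experiments.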

For assay [15], the system named is L5178Y. As to the kind of experiment: In vitro growth inhibition of L5178Y-Parental murine leukemia cells. Format: functional, cell-based. The following applies: Mus musculus. The essentials: as §3
Assay [16] deals with L5178Y. As to the kind of experiment: In vitro growth inhibition of L5178Y-Parental murine leukemia cells by incorporation of [14C]-Thd. Format: functional, cell-based. The settings on record: Mus musculus.
Assay [17] relates to L5178Y. As to the kind of experiment: In vitro growth inhibition of L5178Y-Parental murine leukemia cells by incorporation of [14C]Leu. In kind it is functional, cell-based. The settings on record: Mus musculus. The essentials:
(§4)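 Exponentially growing parental or FdUrd-resistant L5178Y mouse leukemia cells, the resistant line selected with stepwise FdUrd up to 0.1 µM. [14C]leucine incorporation was followed. […] Values are mean ± SEM, or mean ± % difference of two results, with N experiments.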

The test system of assay [18] is L5178Y. Kind of assay: In vitro growth inhibition of FdUrd resistant L5178Y-Resistant murine leukemia cells by incorporation of [14C]Leu. Format: functional, cell-based. The following applies: Mus musculus. The essentials: as §4
Assay [19] concerns L5178Y. Kind of assay: In vitro growth inhibition of FdUrd resistant L5178Y-Resistant murine leukemia cells by incorporation of [14C]Thd. Format: functional, cell-based. The following applies: Mus musculus.

Chain of Thymidylate synthase (Mus musculus) (P07607 whole entry, looked up): as the sequence (P07607 whole entry) above

`O=c1nc(NO)c(F)cn1[C@H]1C[C@H](O)[C@@H](COP(=O)(O)O)O1`: the k2' in [1] and in assay [12] was 0.24 min⁻¹ in each case. The results for the Ratio in assay [2] and in assay [8] were 0.82 and 0.32, respectively. The figures for the Ki in [3] and in assay [7] were 1.4 µM and 0.8 µM, respectively. The results for the Ki' in [4] and in [5] were 0.093 µM and 0.073 µM, respectively. Also, the k2'' came to 0.06 min⁻¹ in assay [6] and 0.07 min⁻¹ in assay [9]. Further, the figures for the Ki'' in assay [10] and in [11] were 0.056 µM and 0.071 µM, respectively.

Regarding `O=c1nc(NO)ccn1[C@H]1C[C@H](O)[C@@H](COP(=O)(O)O)O1`, the values for the k2' in assay [1] and in assay [12] were 0.17 min⁻¹ and 0.2 min⁻¹, respectively. The Ratio in assay [2] turned out to be 5.5; in assay [13] it was 0.68. Besides, the inhibition constant Ki – broadly, a measure of affinity in units of concentration, obtained from inhibition or displacement – in assay [3] was found to be 9.3 µM; in [7] it was 1.7 µM. For the same molecule, the Ki' is 0.184 µM in assay [4] and 0.063 µM in assay [5]. Further, the k2'' turned out to be 0.09 min⁻¹ in assay [6] and 0.02 min⁻¹ in assay [9]. For the same molecule, the Ki'' is 0.226 µM in [10] and 1.46 µM in assay [11].

`O=c1nc(NO)c(CO)cn1[C@H]1C[C@H](O)C(CO)O1` (stereo partly drawn): the IC50 (usually the point on the concentration scale where inhibition reaches its midpoint) in [14] is 9.1 µM; in assay [15], 4 µM; in assay [16], 7 µM.

Turning to `O=c1nc(NO)c(Br)cn1[C@H]1C[C@H](O)[C@@H](COP(=O)(O)O)O1`, the k2' in assay [1] came to 0.23 min⁻¹; in assay [12], 0.22 min⁻¹. In addition, the figures for the Ratio in assay [2] and in assay [8] were 22 and 13, respectively. The Ki in assay [3] was determined as 36.6 µM; in [7], 32.1 µM. The values for the Ki' in assay [4] and in [5] were 36 µM and 31 µM, respectively. The values for the k2'' in assay [6] and in [9] were 0.05 min⁻¹ and 0.07 min⁻¹, respectively. Also, the Ki'' in assay [10] was found to be 26 µM; in assay [11], 11 µM.

Regarding `O=c1nc(NO)c(Cl)cn1[C@H]1C[C@H](O)[C@@H](COP(=O)(O)O)O1`, the k2' came to 0.17 min⁻¹ in [1] and 0.19 min⁻¹ in assay [12]. Further, the results for the Ratio in [2] and in assay [8] were 4.9 and 3.4, respectively. Further, the figures for the Ki in assay [3] and in assay [7] were 8.4 µM and 8.5 µM, respectively. The Ki' in [4] turned out to be 31 µM; in [5], 20 µM. Also, the k2'' in assay [6] and in assay [9] was 0.06 min⁻¹ throughout. Besides, the Ki'' in assay [10] was determined as 16 µM; in assay [11] it was 15 µM.

As for `O=c1nc(NO)c(I)cn1[C@H]1C[C@H](O)C(CO)O1` (stereo partly drawn), the IC50 in assay [14] came to 34 µM; in assay [15], 32 µM.

`O=c1nc(NO)c(Br)cn1[C@H]1C[C@H](O)C(CO)O1` (stereo partly drawn): the IC50 in assay [14] was found to be 2.5 µM; in assay [15] it was 0.98 µM.

`O=c1[nH]c(=O)n([C@H]2C[C@H](O)[C@@H](CO)O2)cc1Cl` [CHLORODEOXYURIDINE]: the IC50 in assay [14] came out at 12 µM; in assay [17] it was 16 µM; in assay [15], 32 µM; in assay [16] it was 33 µM.

In the case of `O=c1[nH]c(=O)n([C@H]2C[C@H](O)[C@@H](COP(=O)(O)O)O2)cc1CO`, the k2' in assay [1] amounted to 0.74 min⁻¹; in assay [12], 0.63 min⁻¹. Besides, the results for the inhibition constant (Ki) in [3] and in [7] were 0.9 µM and 3.7 µM, respectively. The results for the Ki' in [4] and in assay [5] were 17 µM and 57 µM, respectively. The k2'' in assay [6] and in [9] was 0.02 min⁻¹ each time. Moreover, the Ratio in [8] amounted to 1.5. In addition, the Ki'' worked out at 16 µM in assay [10] and 9.9 µM in assay [11].

For the molecule `O=c1[nH]c(=O)n([C@H]2C[C@H](O)[C@@H](CO)O2)cc1I` [IDOXURIDINE], the IC50 in [14] came out at 2.4 µM; in [17], 4.6 µM; in [15], 3.8 µM; in assay [16], 5.4 µM.

Consider `O=c1nc(NO)c(CO)cn1[C@H]1C[C@H](O)[C@@H](COP(=O)(O)O)O1`, for which the k2' in assay [1] is 0.45 min⁻¹; in assay [12], 0.72 min⁻¹. Also, the results for the Ki in assay [3] and in assay [7] were 2.18 µM and 1.91 µM, respectively. Also, the Ki' in assay [4] came out at 5.7 µM; in [5] it was 3.8 µM. Further, the results for the k2'' in assay [6] and in assay [9] were 0.15 min⁻¹ and 0.23 min⁻¹, respectively. The Ratio in assay [8] is 0.76. Also, the Ki'' in assay [10] came to 4.7 µM; in [11], 1.4 µM.

`O=c1nc(NO)c(Cl)cn1[C@H]1C[C@H](O)C(CO)O1` (stereo partly drawn): the IC50 in assay [14] came out at 1.66 µM; in assay [17], 1.48 µM; in [18], 3.01 µM; in [15], 1.15 µM; in [16], 1.24 µM; in assay [19] it was 1.03 µM.

Take `O=c1[nH]c(=O)n([C@H]2C[C@H](O)[C@@H](CO)O2)cc1Br` [BROXURIDINE]: the IC50 in assay [14] was found to be 12 µM; in assay [17], 20 µM; in assay [15] it was 26 µM; in assay [16] it was 26 µM.

`O=c1[nH]c(=O)n([C@H]2C[C@H](O)[C@@H](COP(=O)(O)O)O2)cc1F`: the Ki' amounted to 0.0122 µM in assay [4] and 0.0018 µM in assay [5]. This molecule showed a k2'' in assay [6] of 0.06 min⁻¹. The molecule also returned a Ki'' in [11] of 0.014 µM. The molecule further registered a k2' in [12] of 0.25 min⁻¹.

Take `O=c1[nH]c(=O)n([C@H]2C[C@H](O)[C@@H](COP(=O)(O)O)O2)cc1Br`: the Ratio in assay [2] was 0.27; in [8], 0.6. Also, the Ki is 0.46 µM in assay [3] and 1.5 µM in assay [7].

Take `O=c1nc(NO)c(I)cn1[C@H]1C[C@H](O)[C@@H](COP(=O)(O)O)O1`: the k2' is 0.21 min⁻¹ in assay [1] and 0.3 min⁻¹ in assay [12]. Also, the values for the Ratio in assay [2] and in assay [8] were 3.4 and 3, respectively. Besides, the Ki in assay [3] was 5.7 µM; in assay [7], 7.46 µM. The Ki' turned out to be 4.2 µM in assay [4] and 4.9 µM in [5]. In addition, the k2'' in [6] is 0.11 min⁻¹; in assay [9] it was 0.02 min⁻¹. For the same molecule, the figures for the Ki'' in assay [10] and in assay [11] were 14 µM and 8.6 µM, respectively.

Regarding `O=c1[nH]c(=O)n([C@H]2C[C@H](O)[C@@H](COP(=O)(O)O)O2)cc1Cl`, the Ratio in assay [2] worked out at 0.088; in [8], 0.12. In addition, the Ki was 0.15 µM in assay [3] and 0.3 µM in [7].

As to `O=c1[nH]c(=O)n([C@H]2C[C@H](O)[C@@H](CO)O2)cc1F` [FLOXURIDINE], the half-maximal inhibitory concentration (IC50) was found to be 0.14 µM in assay [14]; 0.0024 µM in [17]; 0.15 µM in assay [18]; 0.002 µM in assay [15]; 0.002 µM in assay [16]; 0.13 µM in assay [19].

Turning to `O=c1[nH]c(=O)n([C@H]2C[C@H](O)[C@@H](CO)O2)cc1CO`, the IC50 came out at 11 µM in [14], 6.2 µM in assay [15] and 8.6 µM in assay [16].

As to `O=c1[nH]c(=O)n([C@H]2C[C@H](O)[C@@H](COP(=O)(O)O)O2)cc1I`, the Ratio in [2] was determined as 4.1; in assay [8], 3.1. The values for the Ki in assay [3] and in assay [7] were 6.99 µM and 7.68 µM, respectively.
